ASAP1 GAP inh – inhibitors of human ASAP1 ArfGAP activity, primary screen, biochemical, fluorescence polarization. ASAP1-stimulated ARF1 GTP hydrolysis, GDP FP detection. inhibition, % at 16.5 µM. 0.19% of 360,000 active. AID 624377, 2012; in the data active means inhibition above about 25%
esBAF inh – Bmi1 luciferase reporter increase in mESCs, primary screen, esBAF inhibitor project, mouse ES cells, Bmi1 luciferase knock-in, single point. AID 602393, 2012. 2% of 350,000 active. 24 h; 100% = twice the neutral-well signal. reporter increase, % at 12.5 µM; in the data active means activation above about 40%;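 further: a rise in the Bmi1 reporter signal indicates esBAF inhibition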
ARFGAP1 inh – inhibitors of rat ARFGAP1 GAP activity, primary screen, biochemical, fluorescence polarization, GDP tracer | Arfgap1-stimulated ARF1 GTP hydrolysis, GDP FP detection | inhibition, % at 16.5 µM | 0.26% of 360,000 active;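 active means inhibition above a per-plate limit, mean inhibition of low control wells plus 3 SD, cut at about 25% in these data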
Target sequence (Q62848 1-136 limits assumed): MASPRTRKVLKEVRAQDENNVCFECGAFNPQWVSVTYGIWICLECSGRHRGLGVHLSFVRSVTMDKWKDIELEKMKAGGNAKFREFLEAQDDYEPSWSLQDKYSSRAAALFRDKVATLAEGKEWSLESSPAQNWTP
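Material: rat Arfgap1 catalytic domain, aa 1-136; also added: human ARF1(Δ1-17)-GTP substrate; compound dosing: one concentration, 16.5 µM, DMSO 1.26%; incubation: GTP hydrolysis reaction 2 h at 25 °C; measured by: Tracer-displacement fluorescence polarization with EDTA stop, 620/688 nm; evaluation: % inhibition from polarization; repeats: one replicate per compound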
SMARCA2 activ – SMARCA2 (BRM) function activators, primary screen, cell-based, luminescence, high throughput. MG213 cells, MMTV-luciferase reporter, dexamethasone, overnight. 1% of 370,000 active. activation, % at 9.1 µM. AID 652017, 2013; in the data active means activation above about 7.8%
A number is an active result; i = inactive; nt = no result given. An excerpt weighted towards active compounds, which were near 2.6% of everything screened.

SMILES	ASAP1 GAP inh	esBAF inh	ARFGAP1 inh	SMARCA2 activ
CCc1ccc(/C=C2\Oc3cc(OC(=O)N4CCOCC4)ccc3C2=O)cc1	i	i	i	i
CCCc1cc(C(=O)NCc2ccccc2)no1	i	i	i	i
O=C(NC(C(=O)c1ccccc1)c1ccccc1)c1ccccc1 (configuration not stated)	i	41	i	i
C[C@@H]1CN([C@H](C)CO)C(=O)c2cccc(NS(=O)(=O)c3ccc(F)cc3)c2O[C@@H]1CN(C)C(=O)Nc1ccc2c(c1)OCO2	nt	i	nt	nt
C/C(=N/NC(=O)c1ccccn1)c1ccc(O)cc1	i	i	i	i
Nc1c(C(=O)Nc2ccc3c(c2)OCCO3)nnn1Cc1cccc(Br)c1	i	55	i	i
Cc1cccc(C(=O)Nc2nc3ccc(S(C)(=O)=O)cc3s2)c1	i	46	i	i
COc1ccc(C(=O)N=c2sccn2C)cc1	i	nt	i	i
COc1cccc(NC(=O)c2c(C)nn(-c3ccccc3)c2Cl)c1	i	50	i	i
C[C@@H]1CN([C@@H](C)CO)S(=O)(=O)c2ccc(C3=CCCC3)cc2O[C@@H]1CN(C)C	nt	i	nt	nt
Nc1ccc(CSc2ccccc2)cc1	i	54	i	i
CC(C)CC#Cc1ccc2c(c1)O[C@@H](CN(C)C(=O)Cc1ccncc1)[C@@H](C)CN([C@@H](C)CO)S2(=O)=O	nt	i	nt	nt
O=C(c1ccco1)n1nc(-c2ccccc2)nc1SCc1ccccc1	i	47	i	i
COc1cc2c(cc1NC(=O)c1cccnc1)oc1ccccc12	i	72	i	i
Cc1ccc(-c2noc(C3CCCN(C(=O)c4c(F)cccc4F)C3)n2)cc1 (configuration not stated)	i	i	i	i
c1ccc(CSc2nnc(-c3cccnc3)o2)cc1	i	42.4	i	i
CCOc1ccc(NC(=O)c2ccc(CC)s2)c([N+](=O)[O-])c1	i	50	i	i
COc1cccc(NC(=O)c2cc3ccccc3cc2OC)c1	i	50	i	i
C[C@@H]1CN([C@@H](C)CO)C(=O)c2cc(NC(=O)CCCN(C)C)ccc2O[C@@H]1CN(C)S(=O)(=O)c1cn(C)cn1	nt	i	nt	nt
COc1cccc(C(=O)Nc2ccccc2)c1	i	52	i	i
O=C(CCOc1ccccc1)Nc1ccccc1	i	nt	i	i
CCCN=Cc1sc2ccc(OCC)cc2c1O	i	76.7	i	i
Cc1nn(-c2ccccc2)c(N)c1N=Nc1ccccc1	i	nt	i	i
CC(=O)Nc1ccc(-c2csc(Nc3cccc(C)n3)n2)cc1	i	nt	i	i
C[C@@H]1CN([C@H](C)CO)S(=O)(=O)c2ccc(-c3ccncc3)cc2O[C@H]1CN(C)Cc1cccnc1	nt	i	nt	nt
SMILES	ASAP1 GAP inh	esBAF inh	ARFGAP1 inh	SMARCA2 activ
Cc1ccccc1CN1C(=O)c2ccccc2C1c1nnnn1-c1ccc2c(c1)OCCO2 (configuration not stated)	i	nt	i	7.9
C[C@H]1CCCCO[C@H](CN(C)C(=O)CCCN(C)C)[C@@H](C)CN([C@@H](C)CO)C(=O)c2cc(NC(=O)c3ccccc3)ccc2O1	nt	i	nt	nt
COc1cc(NC(C)=O)ccc1NC(=O)c1cc2ccccc2o1	i	55	i	i
C[C@H](CO)N1C[C@H](C)[C@H](CN(C)CC2CCCCC2)Oc2c(NC(=O)Nc3ccc4c(c3)OCO4)cccc2C1=O	nt	i	nt	nt
Cc1occc1C(=O)N/N=C/C=C/c1ccc(N(C)C)cc1	i	61	i	i
COCc1cn(CC[C@H]2CC[C@H](NC(=O)c3ccc(F)cc3)[C@@H](CO)O2)nn1	nt	i	nt	nt
CC(=O)c1cccc(Nc2nc(-c3ccccc3)nc3ccccc23)c1	i	i	i	i
O=C(c1cccnc1)N1C[C@@H]2[C@H](c3ccccc31)[C@@H](CO)N2C(=O)C1CCOCC1	nt	i	nt	nt
CN(Cc1ccco1)C(=O)C1CCC(=O)N(CCc2cccc(F)c2)C1 (configuration not stated)	i	i	i	i
COc1cccc(Nc2ncnc3sccc23)c1	i	59.1	i	i
O=C(C1CCCN(Cc2ccccc2F)C1)N1CCCC1 (configuration not stated)	i	i	i	i
Cc1cc2c(Nc3ccc(O)cc3)ncnc2s1	i	i	i	i
C[C@@H]1CN([C@H](C)CO)C(=O)c2cc(C#CCN(C)C)cnc2O[C@@H]1CN(C)S(C)(=O)=O	nt	i	nt	nt
O=C(Nc1ccccc1F)C(=O)Nc1cccc2ccccc12	i	62.5	i	i
NC(=O)c1ccsc1NC(=O)COc1ccccc1	nt	65	nt	nt
Cc1ccc(OC(=O)Nc2ccccc2)cc1	i	50	i	i
